Data from ChEMBL document CHEMBL1150617, “New and biologically active imidazole alkaloids from two sponges of the genus Leucetta” (2002).
≈ marks a conversion by molar mass, not a printed value. Calls of active or inactive are those of the source. The calls are words filed in the database; no cut-off is given here.

Key:
[1] = system: Aspergillus pseudoglaucus; assay: Antifungal activity against Eurotium repens at 50 ug; assay type: functional, organism-based
Method in brief: (§1)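 Agar diffusion assay against bacteria (Bacillus megaterium, Escherichia coli), fungi (Microbotryum violaceum, Eurotium repens, Mycotypha microsporum) and the green microalga Chlorella fusca.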

[2] = system: Mycotypha microspora; assay: Antifungal activity against Mycotypha microspora at 50 ug; assay type: functional, organism-based; method in brief: as §1
[3] = system: [Chlorella] fusca; assay: Antialgal activity against 'Chlorella' fusca at 50 ug; assay type: functional, organism-based; conditions: Scenedesmus fuscus; method in brief: as §1
[4] = system: Priestia megaterium; assay: Antibacterial activity against Bacillus megaterium at 50 ug; assay type: functional, organism-based; method in brief: as §1
[5] = system: Microbotryum violaceum; assay: Antifungal activity against Microbotryum violaceum at 50 ug; assay type: functional, organism-based; method in brief: as §1
[6] = system: Escherichia coli; assay: Antibacterial activity against Escherichia coli at 50 ug; assay type: functional, organism-based; method in brief: as §1
[7] = system: Huh-7; assay: Cytotoxicity against human HuH7 cells; assay type: functional
Method in brief: (§2)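 Cytotoxicity run to NCI standards on the human tumour lines HM02 (stomach carcinoma), HepG2 (liver carcinoma) and Huh7 (liver carcinoma with mutated p53).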

[8] = Cytotoxicity against human HM02 cells; assay type: functional; method in brief: as §2
[9] = system: HepG2; assay: Cytotoxicity against human HepG2 cells; assay type: functional; method in brief: as §2

For `COc1ccc(Cc2[nH]c(=N)n(C)c2Cc2cc(O)c(OC)c(O)c2)cc1`, the Activity [1] was “inactive”, the Activity [2] was “inactive” and the Activity [3] was “inactive”. For the same compound, the Activity [4] was “inactive”, the Activity [5] was “inactive” and the Activity [6] was “inactive”.

With `COc1ccc(Cc2cn(Cc3ccc(O)cc3)c(=N)n2C)cc1` the Activity [1] was “inactive”, the Activity [2] was “inactive” and the Activity [3] was “inactive”. The Activity [4] was “inactive”, the Activity [5] was “inactive” and the Activity [6] was “inactive”.

With `COc1ccc(Cc2[nH]c(=N)n(C)c2Cc2ccc(O)cc2)cc1` the Activity [1] was “inactive”, the Activity [2] was “inactive” and the Activity [3] was “inactive”. The Activity [4] was “inactive”, the Activity [5] was “inactive” and the Activity [6] was “inactive”.

For `COc1ccc(Cn2cc(Cc3ccc(OC)c(OC)c3)nc2N)cc1` [ISONAAMINE C], the Activity [1] was “inactive”, the GI50 [7] was 2.1 µg/mL (≈ 5.94 µM) and the Activity [2] was “inactive”. For the same compound, the Activity [3] was “inactive”, the Activity [4] was “inactive” and the GI50 [8] was 5.3 µg/mL (≈ 15 µM). For the same compound, the Activity [5] was “inactive”, the Activity [6] was “inactive” and the GI50 [9] was 2.2 µg/mL (≈ 6.22 µM).

For `COc1ccc(Cn2cc(Cc3ccc(OC)c(OC)c3)nc2/N=C2/NC(=O)N(C)C2=O)cc1` [ISONAAMIDINE E], the Activity [1] was “inactive”, the GI50 [7] was 1.3 µg/mL (≈ 2.8 µM) and the Activity [2] was “inactive”. For the same compound, the Activity [3] was “inactive”, the Activity [4] was “inactive” and the GI50 [8] was 7 µg/mL (≈ 15.1 µM). For the same compound, the Activity [5] was “inactive”, the Activity [6] was “inactive” and the GI50 [9] was 7 µg/mL (≈ 15.1 µM).
